Reference: ChEMBL document CHEMBL1932999, “Increased susceptibility to resveratrol of Helicobacter pylori strains isolated from patients with gastric carcinoma” (2011)
Values after ≈ are worked out from the molar mass of the structure shown.

Key:
Helicobacter pylori [1] = assay: Antibacterial activity against CagA-deficient Helicobacter pylori Ba142 isolated from chronic gastritis patient after 24 hrs compound exposure followed by incubation on Columbia-blood agar plate for 3 to 5 days; type: functional
Procedure, shortened: (§1)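 Compound dissolved in water with 4% DMSO, filter-sterilized, and serially twofold diluted in Brucella broth with 10% bovine fetal serum. Inoculum from 48 h microaerobic Brucella agar-BFS cultures, added at approximately 10^6 CFU/mL final. Broth incubated microaerobically at 37 °C for 24 or 48 h, then each dilution subcultured onto Columbia-blood agar. MBC is the lowest concentration with no growth on subculture. Triplicate; mean ± SD.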

Helicobacter pylori [2] = assay: Antibacterial activity against CagA-expressing Helicobacter pylori CCUG17874 isolated from chronic gastritis patient after 24 hrs compound exposure followed by incubation on Columbia-blood agar plate for 3 to 5 days; type: functional; procedure, shortened: as §1
Helicobacter pylori [3] = assay: Antibacterial activity against CagA-expressing Helicobacter pylori 328 isolated from chronic gastritis patient after 48 hrs compound exposure followed by incubation on Columbia-blood agar plate for 3 to 5 days; type: functional; procedure, shortened: as §1
Helicobacter pylori [4] = assay: Antibacterial activity against CagA-expressing Helicobacter pylori 18C7 isolated from gastric carcinoma patient after 48 hrs compound exposure followed by incubation on Columbia-blood agar plate for 3 to 5 days; type: functional; procedure, shortened: as §1
Helicobacter pylori [5] = assay: Antibacterial activity against CagA-expressing Helicobacter pylori 10Kb isolated from gastric carcinoma patient after 48 hrs compound exposure followed by incubation on Columbia-blood agar plate for 3 to 5 days; type: functional; procedure, shortened: as §1
Helicobacter pylori [6] = assay: Antibacterial activity against CagA-expressing Helicobacter pylori CCUG17874 isolated from chronic gastritis patient after 48 hrs compound exposure followed by incubation on Columbia-blood agar plate for 3 to 5 days; type: functional; procedure, shortened: as §1
Helicobacter pylori [7] = assay: Antibacterial activity against CagA-expressing Helicobacter pylori SI10 isolated from chronic gastritis patient after 24 hrs compound exposure followed by incubation on Columbia-blood agar plate for 3 to 5 days; type: functional
Procedure, shortened: (§2)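 Broth microdilution MBC against clinical H. pylori isolates (cagA by PCR; stocks kept frozen in Columbia broth with 20% glycerol). Compound dissolved in water with 4% DMSO, filter-sterilized, double diluted in Brucella broth with 10% fetal bovine serum. Inoculum about 10^6 CFU/mL from 48 h microaerobic Brucella agar-BFS cultures. Plates held microaerobically at 37 °C for 24 and 48 h. Each well was then spotted onto Columbia-blood agar for 3-5 days. MBC is the lowest concentration giving no regrowth. Triplicate, mean ± SD.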

Helicobacter pylori [8] = assay: Bactericidal activity against CagA-expressing Helicobacter pylori G20 isolated from chronic gastritis patient compound exposure followed by incubation on Columbia-blood agar plate for 3 to 5 days; type: functional, organism-based; settings: TDE = time-dependent effect; procedure, shortened: as §2
Helicobacter pylori [9] = assay: Antibacterial activity against CagA-expressing Helicobacter pylori G27 isolated from chronic gastritis patient after 48 hrs compound exposure followed by incubation on Columbia-blood agar plate for 3 to 5 days; type: functional; procedure, shortened: as §1
Helicobacter pylori [10] = assay: Antibacterial activity against CagA-expressing Helicobacter pylori Ma01 isolated from chronic gastritis patient after 48 hrs compound exposure followed by incubation on Columbia-blood agar plate for 3 to 5 days; type: functional; procedure, shortened: as §1
Helicobacter pylori [11] = assay: Antibacterial activity against CagA-expressing Helicobacter pylori 17C7 isolated from gastric carcinoma patient after 48 hrs compound exposure followed by incubation on Columbia-blood agar plate for 3 to 5 days; type: functional; procedure, shortened: as §1
Helicobacter pylori [12] = assay: Bactericidal activity against CagA-expressing Helicobacter pylori SI10 isolated from chronic gastritis patient compound exposure followed by incubation on Columbia-blood agar plate for 3 to 5 days; type: functional, organism-based; settings: TDE = time-dependent effect; procedure, shortened: as §2
Helicobacter pylori [13] = assay: Antibacterial activity against CagA-expressing Helicobacter pylori 2Ca isolated from gastric carcinoma patient after 48 hrs compound exposure followed by incubation on Columbia-blood agar plate for 3 to 5 days; type: functional; procedure, shortened: as §1
Helicobacter pylori [14] = assay: Antibacterial activity against CagA-deficient Helicobacter pylori G12 isolated from chronic gastritis patient after 48 hrs compound exposure followed by incubation on Columbia-blood agar plate for 3 to 5 days; type: functional; procedure, shortened: as §1
Helicobacter pylori [15] = assay: Antibacterial activity against CagA-expressing Helicobacter pylori G20 isolated from chronic gastritis patient after 48 hrs compound exposure followed by incubation on Columbia-blood agar plate for 3 to 5 days; type: functional; procedure, shortened: as §1
Helicobacter pylori [16] = assay: Antibacterial activity against CagA-expressing Helicobacter pylori 328 isolated from chronic gastritis patient after 24 hrs compound exposure followed by incubation on Columbia-blood agar plate for 3 to 5 days; type: functional; procedure, shortened: as §1
Helicobacter pylori [17] = assay: Antibacterial activity against CagA-expressing Helicobacter pylori MD6 isolated from chronic gastritis patient after 48 hrs compound exposure followed by incubation on Columbia-blood agar plate for 3 to 5 days; type: functional; procedure, shortened: as §1
Helicobacter pylori [18] = assay: Antibacterial activity against CagA-deficient Helicobacter pylori G12 isolated from chronic gastritis patient after 24 hrs compound exposure followed by incubation on Columbia-blood agar plate for 3 to 5 days; type: functional; procedure, shortened: as §1
Helicobacter pylori [19] = assay: Antibacterial activity against CagA-deficient Helicobacter pylori NS23 isolated from chronic gastritis patient after 48 hrs compound exposure followed by incubation on Columbia-blood agar plate for 3 to 5 days; type: functional; procedure, shortened: as §1
Helicobacter pylori [20] = assay: Antibacterial activity against CagA-deficient Helicobacter pylori G104 isolated from chronic gastritis patient after 48 hrs compound exposure followed by incubation on Columbia-blood agar plate for 3 to 5 days; type: functional; procedure, shortened: as §1
Helicobacter pylori [21] = assay: Antibacterial activity against CagA-expressing Helicobacter pylori 4Cb isolated from gastric carcinoma patient after 24 hrs compound exposure followed by incubation on Columbia-blood agar plate for 3 to 5 days; type: functional; procedure, shortened: as §1
Helicobacter pylori [22] = assay: Antibacterial activity against CagA-expressing Helicobacter pylori 1C1 isolated from gastric carcinoma patient after 24 hrs compound exposure followed by incubation on Columbia-blood agar plate for 3 to 5 days; type: functional; procedure, shortened: as §1
Helicobacter pylori [23] = assay: Bactericidal activity against CagA-deficient Helicobacter pylori G21b isolated from chronic gastritis patient compound exposure followed by incubation on Columbia-blood agar plate for 3 to 5 days; type: functional, organism-based; settings: TDE = time-dependent effect; procedure, shortened: as §2
Helicobacter pylori [24] = assay: Antibacterial activity against CagA-deficient Helicobacter pylori 328 KM isolated from chronic gastritis patient after 48 hrs compound exposure followed by incubation on Columbia-blood agar plate for 3 to 5 days; type: functional; procedure, shortened: as §1
Helicobacter pylori [25] = assay: Antibacterial activity against CagA-expressing Helicobacter pylori 3Cb isolated from gastric carcinoma patient after 48 hrs compound exposure followed by incubation on Columbia-blood agar plate for 3 to 5 days; type: functional; procedure, shortened: as §1
Helicobacter pylori [26] = assay: Bactericidal activity against CagA-deficient Helicobacter pylori G204 isolated from chronic gastritis patient compound exposure followed by incubation on Columbia-blood agar plate for 3 to 5 days; type: functional, organism-based; settings: TDE = time-dependent effect; procedure, shortened: as §2
Helicobacter pylori [27] = assay: Bactericidal activity against CagA-deficient Helicobacter pylori G104 isolated from chronic gastritis patient compound exposure followed by incubation on Columbia-blood agar plate for 3 to 5 days; type: functional, organism-based; settings: TDE = time-dependent effect; procedure, shortened: as §2
Helicobacter pylori [28] = assay: Antibacterial activity against CagA-expressing Helicobacter pylori MD6 isolated from chronic gastritis patient after 24 hrs compound exposure followed by incubation on Columbia-blood agar plate for 3 to 5 days; type: functional; procedure, shortened: as §1
Helicobacter pylori [29] = assay: Bactericidal activity against CagA-deficient Helicobacter pylori NS23 isolated from chronic gastritis patient compound exposure followed by incubation on Columbia-blood agar plate for 3 to 5 days; type: functional, organism-based; settings: TDE = time-dependent effect; procedure, shortened: as §2
Helicobacter pylori [30] = assay: Antibacterial activity against CagA-expressing Helicobacter pylori MDO21 isolated from chronic gastritis patient after 48 hrs compound exposure followed by incubation on Columbia-blood agar plate for 3 to 5 days; type: functional; procedure, shortened: as §1
Helicobacter pylori [31] = assay: Antibacterial activity against CagA-deficient Helicobacter pylori G21b isolated from chronic gastritis patient after 24 hrs compound exposure followed by incubation on Columbia-blood agar plate for 3 to 5 days; type: functional; procedure, shortened: as §1
Helicobacter pylori [32] = assay: Antibacterial activity against CagA-deficient Helicobacter pylori NS23 isolated from chronic gastritis patient after 24 hrs compound exposure followed by incubation on Columbia-blood agar plate for 3 to 5 days; type: functional; procedure, shortened: as §1
Helicobacter pylori [33] = assay: Bactericidal activity against CagA-expressing Helicobacter pylori G39 isolated from chronic gastritis patient compound exposure followed by incubation on Columbia-blood agar plate for 3 to 5 days; type: functional, organism-based; settings: TDE = time-dependent effect; procedure, shortened: as §2
Helicobacter pylori [34] = assay: Antibacterial activity against CagA-deficient Helicobacter pylori G204 isolated from chronic gastritis patient after 48 hrs compound exposure followed by incubation on Columbia-blood agar plate for 3 to 5 days; type: functional; procedure, shortened: as §1
Helicobacter pylori [35] = assay: Antibacterial activity against CagA-expressing Helicobacter pylori G27 isolated from chronic gastritis patient after 24 hrs compound exposure followed by incubation on Columbia-blood agar plate for 3 to 5 days; type: functional; procedure, shortened: as §1

Compound: Oc1ccc(/C=C/c2cc(O)cc(O)c2)cc1 [RESVERATROL]
- MBC (Helicobacter pylori [1]): 295 µg/mL (≈ 1290 µM)
- MBC (Helicobacter pylori [2]): 589 µg/mL (≈ 2580 µM)
- MBC (Helicobacter pylori [3]): 295 µg/mL (≈ 1290 µM)
- MBC (Helicobacter pylori [4]): 37 µg/mL (≈ 162 µM)
- MBC (Helicobacter pylori [5]): 147 µg/mL (≈ 644 µM)
- MBC (Helicobacter pylori [6]): 295 µg/mL (≈ 1290 µM)
- MBC (Helicobacter pylori [7]): 589 µg/mL (≈ 2580 µM)
- Activity (Helicobacter pylori [8]): tde
- MBC (Helicobacter pylori [9]): 295 µg/mL (≈ 1290 µM)
- MBC (Helicobacter pylori [10]): 589 µg/mL (≈ 2580 µM)
- MBC (Helicobacter pylori [11]): 37 µg/mL (≈ 162 µM)
- Activity (Helicobacter pylori [12]): tde
- MBC (Helicobacter pylori [13]): 160 µg/mL (≈ 701 µM)
- MBC (Helicobacter pylori [14]): 324 µg/mL (≈ 1420 µM)
- MBC (Helicobacter pylori [15]): 640 µg/mL (≈ 2800 µM)
- MBC (Helicobacter pylori [16]): 295 µg/mL (≈ 1290 µM)
- MBC (Helicobacter pylori [17]): 295 µg/mL (≈ 1290 µM)
- MBC (Helicobacter pylori [18]): 648 µg/mL (≈ 2840 µM)
- MBC (Helicobacter pylori [19]): 147 µg/mL (≈ 644 µM)
- MBC (Helicobacter pylori [20]): 295 µg/mL (≈ 1290 µM)
- MBC (Helicobacter pylori [21]): 147 µg/mL (≈ 644 µM)
- MBC (Helicobacter pylori [22]): 80 µg/mL (≈ 350 µM)
- Activity (Helicobacter pylori [23]): tde
- MBC (Helicobacter pylori [24]): 147 µg/mL (≈ 644 µM)
- MBC (Helicobacter pylori [25]): 40 µg/mL (≈ 175 µM)
- Activity (Helicobacter pylori [26]): tde
- Activity (Helicobacter pylori [27]): tde
- MBC (Helicobacter pylori [28]): 589 µg/mL (≈ 2580 µM)
- Activity (Helicobacter pylori [29]): tde
- MBC (Helicobacter pylori [30]): 295 µg/mL (≈ 1290 µM)
- MBC (Helicobacter pylori [31]): 295 µg/mL (≈ 1290 µM)
- MBC (Helicobacter pylori [32]): 147 µg/mL (≈ 644 µM)
- Activity (Helicobacter pylori [33]): tde
- MBC (Helicobacter pylori [34]): 648 µg/mL (≈ 2840 µM)
- MBC (Helicobacter pylori [35]): 295 µg/mL (≈ 1290 µM)
